Experimental data from ChEMBL document CHEMBL4177759 (J Med Chem, 2018).
One block for each molecule: values may come before it.

How the values were obtained:
[1] = Prodrug conversion in naive mouse plasma assessed as mebendazole formation by measuring remaining parent drug at 10 uM measured at 60 mins by LC-MS/MS method; type: ADME, cell-free; conditions: 1 h
How it was run: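 Prodrug spiked at 10 µM into 1 mL naive mouse plasma, incubated on orbital shaker at 37 °C; triplicate aliquots at 0 and 60 min quenched with ice-cold acetonitrile plus losartan internal standard; remaining prodrug by LC-MS/MS.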

[2] = Prodrug conversion in mouse liver microsomes assessed as mebendazole formation by measuring remaining parent drug at 10 uM measured at 60 mins by LC-MS/MS method; type: ADME, microsome; conditions: 1 h
How it was run: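 Mouse liver microsomes (0.5 mg/mL) with 10 µM prodrug in 100 mM potassium phosphate, pH 7.4, reaction started by adding microsomes; triplicate samples at 0 and 60 min quenched with ice-cold acetonitrile containing losartan; prodrug disappearance by LC-MS/MS.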

[3] = Chemical stability of the compound in 0.01 M PBS at 10 uM after 60 mins by LC-MS/MS method; type: physicochemical; conditions: buffer, 1 h
How it was run: (§1)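 Prodrug from 10 mM DMSO stock spiked to 10 µM final in preheated PBS at 37 °C; aliquots taken over 60 min, quenched with cold acetonitrile containing losartan internal standard, diluted with water, and intact prodrug measured by LC-MS/MS.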

[4] = Solubility of the compound in 0.01 M PBS after 24 hrs by shake flask method; type: physicochemical; conditions: buffer
[5] = Prodrug conversion in mouse jejunum homogenate assessed as mebendazole formation by measuring remaining parent drug at 10 uM measured at 60 mins by LC-MS/MS method; type: ADME, tissue-based; conditions: in vitro, 1 h
How it was run: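 Washed mouse jejunum diluted 10-fold in 0.1 M potassium phosphate buffer, probe-sonicated; homogenate spiked with 10 µM prodrug; triplicate aliquots at 0 and 60 min quenched with ice-cold acetonitrile plus losartan; prodrug remaining by LC-MS/MS peak-area ratio to internal standard.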

[6] = Prodrug conversion in CD1 mouse plasma assessed as mebendazole formation at 30 mg/kg mebendazole equivalent administered single dose via oral gavage measured at 60 mins by LC-MS/MS method; type: ADME, organism-based; conditions: in vivo, 1 h
[7] = Chemical stability of the compound in 0.01 M PBS assessed as parent compound remaining at 10 uM after 60 mins by LC-MS/MS method; type: physicochemical; conditions: read-out: Stability; how it was run: as §1
[8] = mouse, in vivo, po, 30 mg/kg, 0.5 h
[9] = Cmax in CD1 mouse plasma at 30 mg/kg administered via oral gavage at 60 mins by LC-MS/MS method; type: ADME, organism-based; design: dose 30 mg/kg, route oral
How it was run: (§2)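 Male CD-1 mice dosed once by oral gavage, 30 mg/kg MBZ equivalent, formulated just before dosing in 5% ethanol, 5% polysorbate 80, 90% water; plasma and brain collected at set times after CO2 euthanasia; MBZ by LC-MS/MS; AUC0-t by log-linear trapezoidal rule; brain/plasma ratio as ratio of mean AUC0-t values.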

[10] = Clearance in Beagle dog at 0.3 mg/kg, iv by LC-MS/MS method; type: ADME, organism-based, Canis lupus familiaris; conditions: in vivo
How it was run: (§3)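 Male beagle dogs (n=2) given single IV bolus of MBZ-C at 0.3 mg/kg in co-solvent vehicle (1% DMSO, 10% Cremophor EL). Jugular vein blood (~1 mL) by direct puncture at set times into sodium heparin tubes, kept on wet ice, spun 3,000 × g 5 min 4 °C, plasma stored -80 °C; MBZ quantified by LC-MS/MS.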

[11] = Plasma concentration in CD1 mouse at 30 mg/kg administered single dose via oral gavage measured at 60 mins by LC-MS/MS method; type: ADME, organism-based
[12] = Volume of distribution in Beagle dog at 0.3 mg/kg, iv by LC-MS/MS method; type: ADME, organism-based, Canis lupus familiaris; conditions: in vivo; how it was run: as §3
[13] = Cmax in Beagle dog at 0.3 mg/kg, iv at 5 mins by LC-MS/MS method; type: ADME, organism-based, Canis lupus familiaris; design: dose 0.3 mg/kg, route intravenous; conditions: in vivo; how it was run: as §3
[14] = Ratio of drug level in brain to plasma in CD1 mouse at 30 mg/kg administered via oral gavage by LC-MS/MS method; type: ADME, organism-based; conditions: brain and plasma, read-out: BPR; how it was run: as §2
[15] = Oral bioavailability in CD1 mouse plasma at 30 mg/kg administered via gavage by LC-MS/MS method; type: ADME, organism-based
[16] = Cmax in CD1 mouse at 1.5 mg/kg, iv at 5 mins by LC-MS/MS method; type: ADME, organism-based; design: dose 1.5 mg/kg, route intravenous; conditions: in vivo
How it was run: (§4)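 Male CD-1 mice (25–30 g) received single IV dose 1.5 mg/kg MBZ-C dissolved just before dosing in 1% DMSO, 10% Cremophor EL, 89% saline; sacrificed by CO2 at set times; plasma extracted with acetonitrile containing losartan internal standard and MBZ measured by LC-MS/MS against naive-matrix calibration (0.001-50 nmol/g).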

[17] = AUC (0 to t) in CD1 mouse plasma at 30 mg/kg administered via oral gavage by LC-MS/MS method; type: ADME, organism-based; how it was run: as §2
[18] = Oral bioavailability in Beagle dog at […] by LC-MS/MS method; type: ADME, organism-based, Canis lupus familiaris; conditions: in vivo
[19] = AUC (0 to t) in Beagle dog at […], po by LC-MS/MS method; type: ADME, organism-based, Canis lupus familiaris; conditions: in vivo
[20] = Half life in Beagle dog at 0.3 mg/kg, iv by LC-MS/MS method; type: ADME, organism-based, Canis lupus familiaris; conditions: in vivo; how it was run: as §3
[21] = Clearance in CD1 mouse at 1.5 mg/kg, iv by LC-MS/MS method; type: ADME, organism-based; conditions: in vivo; how it was run: as §4
[22] = AUC (0 to t) in CD1 mouse at 1.5 mg/kg, iv by LC-MS/MS method; type: ADME, organism-based; conditions: in vivo; how it was run: as §4
[23] = Cmax in CD1 mouse brain at 30 mg/kg administered via oral gavage at 60 mins by LC-MS/MS method; type: ADME, organism-based; design: dose 30 mg/kg, route oral; conditions: in vivo, 1 h; how it was run: as §2
[24] = Tmax in CD1 mouse brain at 30 mg/kg administered via oral gavage by LC-MS/MS method; type: ADME, organism-based; how it was run: as §2
[25] = Tmax in Beagle dog at 0.3 mg/kg, iv by LC-MS/MS method; type: ADME, organism-based, Canis lupus familiaris; conditions: in vivo; how it was run: as §3
[26] = Oral bioavailability in human at 1.7 ug; type: ADME, organism-based; conditions: in vivo
[27] = Cmax in Beagle dog at […], po measured at 2 hrs by LC-MS/MS method; type: ADME, organism-based, Canis lupus familiaris; design: dose 2.5 mg/kg, route oral; conditions: in vivo
[28] = AUC (0 to t) in CD1 mouse brain at 30 mg/kg administered via oral gavage by LC-MS/MS method; type: ADME, organism-based; conditions: in vivo; how it was run: as §2
[29] = Oral bioavailability in human at 1.18 ug; type: ADME, organism-based; conditions: in vivo
[30] = Tmax in CD1 mouse plasma at 30 mg/kg administered via oral gavage by LC-MS/MS method; type: ADME, organism-based; how it was run: as §2
[31] = Volume of distribution in CD1 mouse at 1.5 mg/kg, iv by LC-MS/MS method; type: ADME, organism-based; conditions: in vivo; how it was run: as §4
[32] = Tmax in Beagle dog at […], po by LC-MS/MS method; type: ADME, organism-based, Canis lupus familiaris; conditions: in vivo
[33] = AUC (0 to t) in Beagle dog at 0.3 mg/kg, iv by LC-MS/MS method; type: ADME, organism-based, Canis lupus familiaris; conditions: in vivo; how it was run: as §3
[34] = Tmax in CD1 mouse at 1.5 mg/kg, iv by LC-MS/MS method; type: ADME, organism-based; conditions: in vivo; how it was run: as §4
[35] = Half life in CD1 mouse at 1.5 mg/kg, iv by LC-MS/MS method; type: ADME, organism-based; conditions: in vivo; how it was run: as §4

Stability [1]: 18%
Stability [2]: 27%
Stability [3]: Stable
solubility [4]: Soluble
Stability [5]: 4%
SMILES: COC(=O)Nc1nc2cc(C(=O)c3ccccc3)ccc2n1COC(=O)OC[C@H]1OC(O)[C@H](O)[C@@H](O)[C@@H]1O (some centres not stated)

Stability [1]: 78%
Stability [2]: 24%
Stability [3]: Stable
solubility [4]: Soluble
Stability [5]: 30%
SMILES: COC(=O)Nc1nc2cc(C(=O)c3ccccc3)ccc2n1COC(=O)CCC(=O)O

Stability [3]: Stable
solubility [4]: Soluble
SMILES: COC(=O)Nc1nc2cc(C(=O)c3ccccc3)ccc2n1COC(=O)OC(C)C

Stability [1]: 0%
Drug metabolism [6]: 8.72 nmol/mL
Stability [2]: 29%
Stability [3]: Stable
solubility [4]: Soluble
Stability [5]: 18%
SMILES: COC(=O)Nc1nc2cc(C(=O)c3ccccc3)ccc2n1COC(=O)CNC(=O)[C@H](CC(C)C)NC(C)=O

remaining at 1 h, 10 µM [7]: 0%
solubility [4]: Soluble
SMILES: COC(=O)Nc1nc2cc(C(=O)c3ccccc3)ccc2n1COC(=O)CC[C@H](N)C(=O)O

Cmax [8]: 12.2 µM
Stability [1]: 73%
Drug metabolism [6]: 10.35 nmol/mL
Stability [2]: 14%
Stability [3]: Stable
Stability [5]: 1%
SMILES: COC(=O)Nc1nc2cc(C(=O)c3ccccc3)ccc2n1COP(=O)(O)OCOC(=O)OC(C)C

Cmax [9]: 5.1 µM
clearance [10]: 22.2 mL/min/kg
concentration at 1 h [11]: 2.86 µM
Vd [12]: 1.3 L/kg
Cmax [13]: 2.2 µM
Stability [1]: 100%
Kp [14]: 1
bioavailability [15]: 24%
Cmax [16]: 5.3 µM
AUC(0-t) [17]: 12.9 µM·h
bioavailability [18]: 11%
AUC(0-t) [19]: 0.8 µM·h
half-life [20]: 43.2 min
clearance [21]: 27.4 mL/min/kg
AUC(0-t) [22]: 2.7 µM·h
Cmax [23]: 5.1 nmol/g
Tmax [24]: 60 min
Tmax [25]: 4.98 min
bioavailability [26]: 17%
Cmax at 2 h [27]: 0.2 µM
AUCt [28]: 13.1 nmol·h/g
bioavailability [29]: 22%
Stability [2]: 100%
Tmax [30]: 60 min
Vd [31]: 1.4 L/kg
Tmax [32]: 120 min
AUC(0-t) [33]: 0.9 µM·h
Tmax [34]: 4.98 min
half-life [35]: 43.8 min
Stability [5]: 100%
SMILES: COC(=O)Nc1nc2ccc(C(=O)c3ccccc3)cc2[nH]1 [MEBENDAZOLE]

Stability [1]: 62%
Drug metabolism [6]: 8.53 nmol/mL
Stability [2]: 100%
Stability [3]: Stable
solubility [4]: Soluble
Stability [5]: 35%
SMILES: COC(=O)Nc1nc2cc(C(=O)c3ccccc3)ccc2n1COP(=O)(O)O
